From PMC11607638 (The FASEB Journal, 2024)
Like-named read-outs stand apart in the source and are kept apart here. Square brackets hold non-standard residues; d marks the D form. Ends that are not written are not given here. sY = N[C@@H](Cc1ccc(OS(=O)(=O)O)cc1)C(=O)O

Assays:
[1] = tested on: SK receptor gene SKR; assay: Fura-2 calcium imaging in perifused SKR-CHO-K1 cells; type: cell-based, Aedes aegypti; settings: for Reversibility of stimulation upon wash-out in perifused SKR-CHO-K1 cells: Figures 4, 5, 6; for Onset (lag time) of cytosolic calcium oscillations in SKR-CHO-K1 cells: at lower concentrations, Figures 4 and 5
Method in brief: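 CHO-K1 cells at 80–90% confluency were transfected in serum-free medium with pcDNA3.1(+)-SKR using jetPRIME for 24–36 h. Cells were loaded with Fura-2AM (10 µM, 50 min, 37 °C), attached to coated coverslips and perifused in HEPES buffer, pH 7.4. The 340/380 nm excitation ratio was recorded per single cell. Peptides used: SK1 300 pM–30 nM, SK2 3 nM ± devazepide 10 nM, CCK 1–100 nM. Peak area above baseline per 10 min; mean ± SEM, t-test.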

[2] = tested on: Aedes aegypti; assay: Blood meal size after thoracic peptide injection; type: in vivo; settings: 24 h
Method in brief: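 Females 3 days post-eclosion, starved 12 h before and 24 h after a 1 µL thoracic injection, then blood-fed. Each mosquito was weighed before and after the meal, and intake was taken as the weight difference. SK2 was given at 50, 100 or 150 pmol/µL against DEPC water, 30 per group. For reversal, SK2 100 µM plus proglumide 14 mM (final, 1:1 mix) was injected and intake weighed 24 h later.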

[3] = Body weight of female mosquitoes after injection; type: in vivo, Aedes aegypti; settings: for Pre-blood meal body weight among groups: DEPC water, SK2 100 μM, SK2 + proglumide (Figure 3F left)
Method in brief: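 Females 3 days post-eclosion were starved 12 h, given a 1 µL thoracic injection, and starved a further 24 h. They were weighed on a balance immediately before the blood meal, 30 per group.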

[4] = tested on: mammalian cholecystokinin 1 receptor (CCK1R); assay: Fura-2 calcium imaging in isolated rat pancreatic acini; type: cell-based; settings: CCK 10 pM
Method in brief: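 Acini came from male Sprague-Dawley rats (250–450 g) by collagenase P digestion (0.2 g/L, 2 × 10 min, 37 °C) in HEPES-buffered saline, pH 7.4. They were loaded with Fura-2AM (10 µM, 30 min) and attached to Cell-Tak- or Matrix-Gel-coated coverslips in a perifusion chamber. The buffer was the same minus BSA, amino acids and trypsin inhibitor. Fluorescence was excited alternately at 340/380 nm and the ratio recorded over time.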

[5] = tested on: SK gene SK; assay: qPCR of SK mRNA in mosquito head after peptide injection; type: in vivo, Aedes aegypti; settings: after blood feeding 24 h after injection
[6] = tested on: Aedes aegypti; assay: Blood-feeding time course after thoracic peptide injection; type: in vivo; settings: Figure 3C
Method in brief: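 Females were given 1 µL thoracic injections of DEPC water, SK1, SK2 (200 µM) or SK1+SK2 (100 µM each, final), then kept in separate cages for 24 h, 20 per group, and offered blood. Feeding was counted as complete when a mosquito stopped and no longer moved actively. Completed feeders were recorded every 10 min until all had fed; run in triplicate.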

[7] = tested on: CHO-K1 cells; assay: Fura-2 calcium imaging in un-transfected parental CHO-K1 cells; type: cell-based, Chinese hamster; settings: 30 nM
Method in brief: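 Un-transfected CHO-K1 cells were grown in DMEM/F12 with 10% FBS, then loaded with Fura-2AM (10 µM, 50 min, 37 °C) and perifused on coated coverslips. They were exposed to SK1 or SK2 at 30 nM. Cytosolic calcium was followed as the 340/380 nm excitation ratio in single cells.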

[8] = tested on: SK receptor gene SKR; assay: qPCR of SKR mRNA in mosquito head after peptide injection; type: in vivo, Aedes aegypti; settings: after blood feeding 24 h after injection

Compound: CN1C(=O)[C@@H](NC(=O)c2cc3ccccc3[nH]2)N=C(c2ccccc2)c2ccccc21 [devazepide, reference compound]
- Block of SK2-induced calcium increases in SKR-CHO-K1 cells (antagonism) ([1]; devazepide 10 nM + SK2 3 nM): no longer induced any calcium increases

Compound: NCCc1ccc(O)c(O)c1 [dopamine, reference compound]
- Calcium response in SKR-CHO-K1 cells ([1]; dopamine 1 mM): no effect

Compound: CCCN(CCC)C(=O)C(CCC(=O)O)NC(=O)c1ccccc1 (centres unmarked) [proglumide]
- Blood intake after mixed injection vs DEPC water control ([2]; proglumide 14 mM + SK2 100 μM, 1 μL): no significant difference
- Blood intake after mixed injection vs single injection of SK2 at 100 μM ([2]; proglumide 14 mM + SK2 100 μM, 1 μL, ****p < .0001 (Figure 3F)): higher
- Pre-blood meal body weight among groups [3]: No difference

Compound: CCK: sulfated cholecystokinin octapeptide (CCK), Tocris Cookson #1166 (D[sY]MGWMDF-NH2; UniProt P06307 96-103, looked up) [reference compound]
- Calcium response in SKR-CHO-K1 cells ([1]; CCK 1 nM): no effect
- Calcium response in SKR-CHO-K1 cells ([1]; CCK 10 nM and 100 nM): clear calcium increases
- Reversibility of stimulation upon wash-out in perifused SKR-CHO-K1 cells [1]: readily washed out
- Efficiency of activating SKR compared with mosquito peptide SK2 ([1]; SKR-CHO-K1, Figure 6): probably less efficiently than the mosquito peptide SK2
- Calcium response in rat pancreatic acini [4]: robust calcium oscillations

Compound: FDDY(SO3H)GHMRF [SK1]
- SK mRNA expression vs DEPC water control [5]: decrease significantly
- Prolongation of feeding, comparison with SK2 at same concentration ([6]; SK1 200 μM): significantly less active
- Calcium response in parental CHO-K1 cells [7]: no effect
- Reversibility of stimulation upon wash-out in perifused SKR-CHO-K1 cells [1]: long‐lasting even after wash‐out
- Calcium response in SKR-CHO-K1 cells ([1]; SK1 300 pM): did not elicit any change in calcium levels
- Calcium response in SKR-CHO-K1 cells ([1]; SK1 at 1, 3, 10, and 30 nM (all)): robust calcium spikes
- Onset (lag time) of cytosolic calcium oscillations in SKR-CHO-K1 cells [1]: significant lag time
- EC50 ([1]; read-out: EC50, calcium spikes (area under the peaks above baseline, per 10 min), SK1, SKR-CHO-K1, Fura-2 F340/F380, monophasic dose-response, N = 5-7): 1.18 nM
- SKR mRNA expression vs DEPC water control [8]: No difference

Compound: GGEGEQFDDY(SO3H)GHMRF [SK2]
- SK mRNA expression vs DEPC water control [5]: decrease significantly
- Prolongation of time to complete a blood meal, vs DEPC water and among peptides ([6]; SK1, SK2 at 200 μM, SK1 + SK2 at 100 μM each): stronger prolongation than SK1
- Blood intake vs control ([2]; SK2 50 μM (50 pmol in 1 μL), thoracic injection, 30 per group): no significant difference
- Calcium response in parental CHO-K1 cells [7]: no effect
- Reversibility of stimulation upon wash-out in perifused SKR-CHO-K1 cells [1]: long‐lasting even after wash‐out
- Calcium response in SKR-CHO-K1 cells ([1]; SK2 100 pM): did not stimulate any increases in calcium concentration
- Calcium response in SKR-CHO-K1 cells ([1]; SK2 3 nM alone (parallel to antagonist experiment)): strong calcium oscillations
- Calcium response in SKR-CHO-K1 cells ([1]; SK2 at 300 pM, 1, 3, 10, and 30 nM (all)): lasting calcium oscillations
- Onset (lag time) of cytosolic calcium oscillations in SKR-CHO-K1 cells [1]: significant lag time
- EC50 ([1]; read-out: EC50, calcium oscillations (areas under the peak above baseline per 10 min), SK2, SKR-CHO-K1, Fura-2 F340/F380, N = 5-8): 0.251 nM
- SKR mRNA expression vs DEPC water control [8]: No difference
- Pre-blood meal body weight among groups [3]: No difference
- Body weight after injection at different doses ([3]; SK2 50, 100, 150 μM (Figure 3E left)): no changes in body weight
